# Test results from ChEMBL document CHEMBL1121875, “Retinoic acid analogues with ring modifications. Synthesis and pharmacological activity” (J Med Chem, 1981).
# Target: T1, Ornithine decarboxylase (Mus musculus) (UniProt P00860)
# T1 sequence (whole entry): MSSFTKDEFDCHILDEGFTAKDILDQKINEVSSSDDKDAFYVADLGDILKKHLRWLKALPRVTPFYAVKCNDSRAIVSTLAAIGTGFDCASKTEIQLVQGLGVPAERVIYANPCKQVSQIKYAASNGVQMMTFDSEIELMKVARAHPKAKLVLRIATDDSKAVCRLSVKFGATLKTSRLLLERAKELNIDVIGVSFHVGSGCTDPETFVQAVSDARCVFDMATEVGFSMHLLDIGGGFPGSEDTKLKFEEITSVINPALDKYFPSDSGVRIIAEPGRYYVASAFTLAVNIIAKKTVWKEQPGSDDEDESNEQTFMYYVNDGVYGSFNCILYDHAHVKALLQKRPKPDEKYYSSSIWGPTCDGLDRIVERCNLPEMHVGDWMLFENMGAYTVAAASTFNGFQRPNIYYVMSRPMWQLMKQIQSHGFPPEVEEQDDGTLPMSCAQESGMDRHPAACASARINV
# Experiment: (§1) Percent inhibition of TPA-induced ornithine decarboxylase activity
# Type: functional
# Conditions: tested as the 2H-labelled form; concentration not given here
# Outline: (§2)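 Mouse epidermal ODC was induced by topical TPA on the back skin, with each retinoid applied topically to the back at 1.7 or 17 nmol. Each treatment used 3–6 groups of 3–4 mice. Epidermal ODC activity was measured by a previously described method and reported as % inhibition versus TPA-only controls (mean ± SE).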
row,inhibition [%],SMILES
1,90,CC1=C(/C=C/C(C)=C/C=C/C(C)=C/C(=O)O)C(C)(C)CCC1

# Target: T1, Ornithine decarboxylase (Mus musculus)
# Experiment: as §1
# Type: functional
# Design: concentration or dose not given beside the values
# Conditions: concentration not given here
# Outline: as §2
row,inhibition [%],SMILES
1,92,CC1=C(/C=C/C(C)=C/C=C/C(C)=C/C(=O)O)C(C)(C)CCC1
2,64,CCOC(=O)/C=C(C)/C=C/C=C(C)/C=C/C1CC2CCC1C2 (stereo not drawn)
3,80,CCOC(=O)c1ccc(/C=C(C)/C=C/C23OC2(C)CCCC3(C)C)cc1 (stereo not drawn)
4,72,CCOC(=O)/C=C(C)/C=C/C=C(C)/C=C/C1=C(C)C2(CCC1(C)C)CC2
5,45,CCOC(=O)\C=C(C)/C=C/C=C(C)/C=C/C12CC1(C)CCCC2(C)C (stereo not drawn)
6,67,CCOC(=O)\C=C(C)/C=C/C=C(C)/C=C/C1=C(C)C2(CCC1(C)C)CC2
7,96,CC1=C(/C=C/C(C)=C/C=C/C(C)=C\C(=O)O)C(C)(C)CCC1
8,54,CCOC(=O)/C=C(C)/C=C/C=C(C)/C=C/C1=CC2CCC1C2 (stereo not drawn)
9,70,CCOC(=O)/C=C(C)/C=C/C=C(C)/C=C/C12CC1(C)CCCC2(C)C (stereo not drawn)
10,80,CCOC(=O)c1ccc(/C=C(C)/C=C/C2=C(C)CCCC2(C)C)cc1
11,80,CCOC(=O)c1ccc(/C=C(C)/C=C/C23CC2(C)CCCC3(C)C)cc1 (stereo not drawn)

# Same assay, conditions: tested as the 2H-labelled form, concentration not given here
row,inhibition [%],SMILES
1,90,CC1=C(/C=C/C(C)=C/C=C/C(C)=C/C(=O)O)C(C)(C)CCC1
